Data from article PMC6127800 (Molecular Pharmaceutics, 2018).
Like-named read-outs stand apart in the source and are kept apart here.

Assays:
[1] = Ex vivo biodistribution of [68Ga]WL12 in hPD-L1 and CHO tumor model; set-up: species or system mice; details: female, NSG, mouse, iv, 25 uCi, total radioactivity
How it was run: (§1)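 Female NSG mice, 6–8 weeks old, carried s.c. CHO cells stably expressing human PD-L1 and parental CHO cells (10 × 10^6, opposite upper flanks), used at 200−500 mm3. Radiotracer was given i.v. at 25 μCi, with tissues taken at 15, 60 and 120 min (n = 3). Blocking (n = 2) used 50 μg unlabeled peptide s.c. 60 min pre-tracer. %ID/g was decay-corrected against triplicate 68Ga standards; tumor-to-blood and tumor-to-muscle ratios were derived.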

hPD-L1 and CHO tumors = experiment: as above; set-up: species or system mice; details: 120 min
How it was run: as §1

[2] = type: in vivo, mice; details: female, NSG, mouse, iv, 25 uCi, total radioactivity
[3] = tested on: MDAMB231 and SUM149 tumors; type: in vivo, mice; details: 60 min; 50 μg WL12 s.c. 60 min before tracer, n = 2

CCCC[C@H]1C(=O)N(C)[C@@H](CCCC)C(=O)N[C@@H](CCCNC(=O)CCC(C(=O)O)N2CCN(CC(=O)O)CCN(CC(=O)O)CCN(CC(=O)O)CC2)C(=O)N[C@H](C(=O)NCC(N)=O)CSCC(=O)N[C@@H](Cc2ccc(O)cc2)C(=O)N(C)[C@@H](C)C(=O)N[C@@H](CC(N)=O)C(=O)N2CCC[C@H]2C(=O)N[C@@H](Cc2c[nH]cn2)C(=O)N[C@@H](CC(C)C)C(=O)N2C[C@H](O)C[C@H]2C(=O)N[C@@H](Cc2c[nH]c3ccccc23)C(=O)N[C@@H](CO)C(=O)N[C@@H](Cc2cn(C)c3ccccc23)C(=O)N1C (stereo partly shown) [[^68Ga]WL12, metal not drawn]
tissue uptake at 1 h ([1]; CHO tumor): 1.33 ± 0.21 %ID/g
tissue uptake at 1 h ([1]; blood): 3.3 ± 0.4 %ID/g
tissue uptake at 2 h ([1]; blood): 0.6 ± 0.01 %ID/g
tissue to tissue ratio at 2 h ([1]; hPD-L1 tumor / blood): 16 ± 3.4
tissue to tissue ratio at 1 h ([1]; hPD-L1 tumor / muscle): 59.8 ± 16.5
tissue to tissue ratio at 2 h ([1]; hPD-L1 tumor / muscle): 100 ± 61.2
tissue uptake at 0.25 h ([1]; hPD-L1 tumor): 19.4 ± 3.3 %ID/g
tissue uptake at 1 h ([1]; hPD-L1 tumor): 11.6 ± 3.18 %ID/g
tissue uptake at 2 h ([1]; hPD-L1 tumor): 9.89 ± 1.72 %ID/g
tissue uptake at 1 h ([1]; kidney): 64.7 ± 12.1 %ID/g
tissue uptake at 2 h ([1]; kidney): 27.7 ± 4.09 %ID/g
tissue uptake at 1 h ([1]; liver): 15.1 ± 7.6 %ID/g
tissue uptake at 2 h ([1]; liver): 2.7 ± 0.2 %ID/g
hPD-L1/CHO tumor ratio (hPD-L1 and CHO tumors): 19.7 ± 2.7
tissue uptake at 1 h ([2]; MDAMB231 tumor): 4.97 ± 0.8 %ID/g
tissue uptake at 1 h ([2]; SUM149 tumor): 1.9 ± 0.1 %ID/g
tissue uptake at 1 h ([2]; kidney): 65.6 ± 3.6 %ID/g
tissue uptake at 1 h ([2]; liver): 11.4 ± 0.7 %ID/g
reduction in MDAMB231 tumor uptake with blocking dose of WL12 [3]: > 50%
